Shown are actives, neighbours in structure and some others; about 4.6% of the full set was active somewhere.
Pemphigus Ab inh: inhibitors of pemphigus antibody binding to human desmoglein-3 | P32926 | DSG3-coupled beads, scFv-anti-DSG3-GFP binding, flow cytometry; stronger effect = lower value | binding (percent of control), % at 10 µM | actives 0.48% (n = 310,000) | AID 588358;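 active means binding more than 3 SD below its plate's average and above zero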;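 further: hits lower antibody fragment binding to DSG3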
Target sequence (P32926 whole entry, looked up, the tested form may be a part): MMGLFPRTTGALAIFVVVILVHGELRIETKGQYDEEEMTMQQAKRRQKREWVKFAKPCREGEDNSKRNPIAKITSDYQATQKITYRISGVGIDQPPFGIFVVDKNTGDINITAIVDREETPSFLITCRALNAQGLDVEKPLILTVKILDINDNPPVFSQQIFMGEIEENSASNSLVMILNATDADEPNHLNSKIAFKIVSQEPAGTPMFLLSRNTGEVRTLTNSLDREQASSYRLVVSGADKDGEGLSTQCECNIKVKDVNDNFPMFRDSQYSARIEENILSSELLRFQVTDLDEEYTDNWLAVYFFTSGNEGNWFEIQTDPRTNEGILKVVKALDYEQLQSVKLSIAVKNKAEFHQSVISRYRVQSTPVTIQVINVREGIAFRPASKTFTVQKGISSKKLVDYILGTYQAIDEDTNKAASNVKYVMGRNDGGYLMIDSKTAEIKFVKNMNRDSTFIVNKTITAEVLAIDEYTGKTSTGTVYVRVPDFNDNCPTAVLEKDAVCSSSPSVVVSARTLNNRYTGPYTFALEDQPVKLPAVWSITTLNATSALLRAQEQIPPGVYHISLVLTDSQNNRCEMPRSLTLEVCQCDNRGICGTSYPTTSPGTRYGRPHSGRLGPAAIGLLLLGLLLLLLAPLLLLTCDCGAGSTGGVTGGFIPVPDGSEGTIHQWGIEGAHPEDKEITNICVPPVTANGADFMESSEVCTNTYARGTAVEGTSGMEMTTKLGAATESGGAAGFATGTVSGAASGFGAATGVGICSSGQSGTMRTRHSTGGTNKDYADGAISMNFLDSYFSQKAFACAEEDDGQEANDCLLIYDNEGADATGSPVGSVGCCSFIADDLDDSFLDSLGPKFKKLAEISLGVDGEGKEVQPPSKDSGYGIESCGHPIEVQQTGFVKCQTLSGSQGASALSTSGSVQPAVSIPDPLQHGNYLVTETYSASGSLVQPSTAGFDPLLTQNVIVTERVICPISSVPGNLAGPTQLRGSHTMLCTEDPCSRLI
PolyA inh: yeast polyadenylation inhibition; AID 1875; activity score, % at 12 µM; S. cerevisiae SKY197-pL101 polyadenylation reporter, beta-gal luminescence; efflux-impaired pdr1/pdr3 knockout yeast; score 100 = 6 SD above DMSO; actives 0.02% (n = 300,000);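 active means lowest replicate activity score at least 50, where 100 means six control SD above control mean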;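 further: yeast exposed to compound for 9 h at 30 °C; higher score means more reporter readthrough which indicates perturbed polyadenylation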
Arr AP2 block: human beta-arrestin and AP2 interaction inhibition | AID 504490 | inhibition, % at 10 µM | FITC-arrestin peptide / GST-AP2 beads, flow cytometry; AP2 beta2 appendage carries R879A mutation | actives 0.31% (n = 340,000);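 active means inhibition above a set limit, near 3 SD of compounds lacking own fluorescence, cut at about 54% in these data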
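Assay system: GST-AP2 R879A bound to glutathione beads, E. coli-expressed; Medium: PBS with 0.05% Tween 20 and 0.1% BSA; Also added: fluorescein-tagged arrestin peptide at 50 nM final; Timing: 12 min plus 1 h, RT; Measured by: flow cytometry, FL1 (488/535 nm); Evaluation: percent drop in bead-associated FITC signal.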
ALR inh: blocks human ALR sulfhydryl oxidase activity. P55789. purified ALR, DTT oxidation, H2O2 HRP-luminol luminescence. inhibition, % (concentration not given with the values). actives 3.8% (n = 290,000). AID 485317;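 active means mean replicate inhibition above about 79%, with every replicate also reaching it, limit read from the data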
NLRP3 yeast inh: NALP3 inhibition in yeast. Yeast reconstituted NLRP3/ASC/caspase-1, beta-gal luminescence, 24 h. inhibition, % at 10 µM. actives 0.39% (n = 330,000). AID 2825;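 active means inhibition of 50% or more; inactive means inhibition below 50%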
NALP1 yeast inh: blocks the NALP1 inflammasome reconstituted in yeast; actives 0.61% (n = 280,000); S. cerevisiae NALP1/ASC/caspase-1 growth, X-gal OD620, 72 h; inhibition, % at 10 µM; AID 2071; in the data active means inhibition mostly above about 24%, no sharp cut-off; inactive means mostly below about 32%
Hits are given with their value; – = inactive; · = no result given.

SMILES	Pemphigus Ab inh	PolyA inh	Arr AP2 block	ALR inh	NLRP3 yeast inh	NALP1 yeast inh
Cc1ccc(-c2nc(CSc3nc4ccccc4c(=O)n3CCO)cs2)cc1	–	–	–	98	–	–
Clc1ccc(-c2nc(-c3ccccn3)no2)cc1Cl	–	–	–	–	–	32
CC(=O)N1CCN(C(=O)CNC(=O)c2ccc(C)s2)CC1	–	·	–	·	·	·
CCOc1ccc(N(CC(=O)NCc2ccc(OC)cc2)S(C)(=O)=O)cc1	–	–	–	·	–	–
CCOC(=O)C1=C(C(=O)OCC)N(Cc2ccccc2)CCC1=O	–	·	–	·	·	·
C=CCNC(=O)N1CCC(c2nc3ccccc3s2)CC1	–	–	–	–	–	–
Cc1cccn2c(=O)nc(SCC(=O)c3ccccc3)nc12	–	–	–	–	–	·
COc1ccc(N(C)S(=O)(=O)c2cccc(C(=O)Nc3cccc(C(=O)NC4CC4)c3)c2)cc1	·	·	–	94	–	·
Cc1ccc(-c2csc3ncn(CC(N)=O)c(=O)c23)cc1C	–	–	–	–	–	–
CCOC(=O)N1CCN(S(=O)(=O)N2CCCC(C(=O)NCc3ccccc3OCC)C2)CC1 (stereo not given)	–	·	·	·	·	·
COc1cccc(C2c3[nH]c4ccccc4c3C[C@H]3C(=O)N(CCCCCO)CC(=O)N23)c1 (stereo not given in full)	–	–	–	98	–	–
Cc1cc(OC(=O)c2ccc(F)cc2)c([N+](=O)[O-])c(=O)[nH]1	–	–	–	–	–	–
Oc1ccccc1N1CCN(CC(O)COCc2ccccc2Cl)CC1 (stereo not given)	–	–	–	99.0	–	–
COCCn1c(-c2ccccc2)csc1=Nc1cccnc1	·	–	–	–	–	–
COc1c(/C=N/Nc2ccc(C(=O)O)cc2)c(CCN(C)C(C)=O)cc2c1OCO2	–	–	–	97	–	–
O=C(CN1CCOc2ccccc21)NCc1ccc(F)cc1	–	–	–	98	–	–
COC(=O)/C(=N\Nc1ccc(Cl)cc1)Sc1nnc(-c2ccc(OC)cc2)n1C	–	–	–	95	–	–
CSc1ncccc1C(=O)OCc1ccc([N+](=O)[O-])cc1	79.4	–	–	–	–	–
C/C(=N\Nc1ccc(Cl)c(C(=O)O)c1)c1cccc([N+](=O)[O-])c1	–	–	–	98	–	–
CCc1ccc(N2CC(C(=O)N3CCN(S(=O)(=O)c4cccc(F)c4)CC3)CC2=O)cc1 (stereo not given)	–	·	·	·	·	·
Cc1cc(C(=O)OCC(=O)N(CC(C)C)c2c(N)n(Cc3ccccc3)c(=O)[nH]c2=O)c(C)o1	–	–	–	–	–	·
Cc1nnc2sc(SCC(=O)Nc3cccc(Cl)c3)nn2c1=O	–	–	–	98	–	–
Cc1cccn2c(=O)c(C=O)c(N3CCCCC3)nc12	–	–	–	–	–	–
CC(=O)c1cccc(NC(=O)C(C)OC(=O)CCc2nc3ccccc3c(=O)[nH]2)c1 (stereo not given)	·	·	–	–	–	·
CCOC(=O)c1ccccc1N/C=C/C(=O)c1ccccc1	36	–	–	–	–	·
SMILES	Pemphigus Ab inh	PolyA inh	Arr AP2 block	ALR inh	NLRP3 yeast inh	NALP1 yeast inh
COC(=O)/C=C1/S/C(=N/NC(=O)c2ccc(OC)cc2)NC1=O	–	–	–	–	–	–
COc1cccc(N2CCN(Cc3ccco3)CC2)c1	–	–	–	87	–	–
CCN1CCN(C(=O)c2ccc(CS(=O)Cc3ccc(C)cc3)o2)CC1 (stereo not given)	74	–	–	–	–	–
O=C(O)/C=C\C(=O)Nc1ccc(N2CCN(c3ccc(Cl)cc3)CC2)cc1	–	–	–	98	–	–
Cc1cccc(NC(=O)CSc2ncnc3nc[nH]c23)c1	–	–	–	90.2	–	–
O=[n+]1cc(-c2cc3ccccc3o2)n([O-])c2c1CCCC2	–	–	–	98.0	–	–
Cc1c(NC(=O)COc2ccc(C(C)C)cc2)c(=O)n(-c2ccccc2)n1C	–	–	–	–	–	–
Cc1ccc(-c2nc3ncccc3o2)cc1NC(=O)C(C)C	–	–	–	–	–	–
CCN(CC(=O)Nc1c(F)cccc1F)C(=O)c1ccc2c(c1)C(=O)N(c1ccccc1C)C2=O	–	·	·	·	·	·
Nc1c(Cl)ncnc1NCCc1ccc(O)cc1	–	–	–	89.5	–	–
